Measurements: ChEMBL document CHEMBL4689842, “EUbOPEN Chemogenomics Library wave 1” (2021)

Experiments:
[1] = system: Fibroblast; assay: Incucyte cell viability with human fibroblast; type: toxicity, cell-based; conditions: 10 µM, compound concentration 10 uM; also: filed as whole numbers so only -1 and 0 and 1 occur
[2] = system: HEK-293T; assay: Multiplex assay against HEK293T; type: toxicity, cell-based; conditions: human;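 as to Population Tubulin-Different-Phenotype (%): share of the cells with healthy nuclei that show this phenotype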
Outline: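 Live cells were stained at seeding with Hoechst33342, BioTracker Green Microtubule Cytoskeleton Dye, MitoTracker Red and Annexin V Alexa Fluor 680, then imaged on a CQ1 microscope at 37°C and 5% CO2 after compound addition. CellPathfinder machine-learning gating split cells into Hoechst high-intensity objects or normal cells. Normal cells were split into healthy, pyknosed or fragmented nuclei, and pyknosed cells into mitotic or apoptotic. Tubulin, mitochondrial-mass and membrane-permeability phenotypes are per cents of healthy-nucleus cells.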

[3] = 12 h, 1 µM, compound concentration 1 uM, replicate 1
[4] = 12 h, 1 µM, compound concentration 1 uM, replicate 2
[5] = 12 h, 10 µM, compound concentration 10 uM, replicate 1
[6] = 12 h, 10 µM, compound concentration 10 uM, replicate 2
[7] = 24 h, 1 µM, compound concentration 1 uM, replicate 1
[8] = 24 h, 1 µM, compound concentration 1 uM, replicate 2
[9] = 24 h, 10 µM, compound concentration 10 uM, replicate 1
[10] = 24 h, 10 µM, compound concentration 10 uM, replicate 2

COc1cc2c(Nc3ccc(NC(=O)c4ccccc4)cc3)ncnc2cc1OCCCN1CCOCC1
Growth Rate ([1]; 0 h, replicate number 2, timepoint 0 hours): 1
Growth Rate ([1]; 6 h, replicate number 1, timepoint 6 hours): 0
Growth Rate ([1]; 12 h, replicate number 1, timepoint 12 hours): 0
Growth Rate ([1]; 18 h, replicate number 1, timepoint 18 hours): 0
Growth Rate ([1]; 24 h, replicate number 1, timepoint 24 hours): 0
Population Apoptotic (%) [2, 3]: 25%
Population Fragmented Nuclei (%) [2, 3]: 13%
Population Healthy Nuclei (%) [2, 3]: 42%
Population Hoechst High Intensity Objects (%) [2, 3]: 18%
Population Membrane Permeable-Phenotype (%) [2, 3]: 29%
Population Mitochondria Different-Phenotype (%) [2, 3]: 17%
Population Mitotic Cells (%) [2, 3]: 74%
Population Normal (%) [2, 3]: 81%
Population Pyknosed Nuclei (%) [2, 3]: 43%
Population Tubulin-Different-Phenotype (%) [2, 3]: 81%
Total Cell Count [2, 3]: 532
Population Apoptotic (%) [2, 4]: 26%
Population Fragmented Nuclei (%) [2, 4]: 3%
Population Healthy Nuclei (%) [2, 4]: 84%
Population Hoechst High Intensity Objects (%) [2, 4]: 6%
Population Membrane Permeable-Phenotype (%) [2, 4]: 15%
Population Mitochondria Different-Phenotype (%) [2, 4]: 39%
Population Mitotic Cells (%) [2, 4]: 73%
Population Normal (%) [2, 4]: 93%
Population Pyknosed Nuclei (%) [2, 4]: 12%
Population Tubulin-Different-Phenotype (%) [2, 4]: 96%
Total Cell Count [2, 4]: 927
Population Apoptotic (%) [2, 5]: 17%
Population Fragmented Nuclei (%) [2, 5]: 17%
Population Healthy Nuclei (%) [2, 5]: 59%
Population Hoechst High Intensity Objects (%) [2, 5]: 11%
Population Membrane Permeable-Phenotype (%) [2, 5]: 3%
Population Mitochondria Different-Phenotype (%) [2, 5]: 9%
Population Mitotic Cells (%) [2, 5]: 82%
Population Normal (%) [2, 5]: 88%
Population Pyknosed Nuclei (%) [2, 5]: 22%
Population Tubulin-Different-Phenotype (%) [2, 5]: 9%
Total Cell Count [2, 5]: 626
Population Apoptotic (%) [2, 6]: 6%
Population Fragmented Nuclei (%) [2, 6]: 3%
Population Healthy Nuclei (%) [2, 6]: 89%
Population Hoechst High Intensity Objects (%) [2, 6]: 2%
Population Membrane Permeable-Phenotype (%) [2, 6]: 2%
Population Mitochondria Different-Phenotype (%) [2, 6]: 12%
Population Mitotic Cells (%) [2, 6]: 93%
Population Normal (%) [2, 6]: 97%
Population Pyknosed Nuclei (%) [2, 6]: 6%
Population Tubulin-Different-Phenotype (%) [2, 6]: 13%
Total Cell Count [2, 6]: 1320
Population Apoptotic (%) [2, 7]: 29%
Population Fragmented Nuclei (%) [2, 7]: 14%
Population Healthy Nuclei (%) [2, 7]: 58%
Population Hoechst High Intensity Objects (%) [2, 7]: 21%
Population Membrane Permeable-Phenotype (%) [2, 7]: 20%
Population Mitochondria Different-Phenotype (%) [2, 7]: 22%
Population Mitotic Cells (%) [2, 7]: 70%
Population Normal (%) [2, 7]: 78%
Population Pyknosed Nuclei (%) [2, 7]: 26%
Population Tubulin-Different-Phenotype (%) [2, 7]: 89%
Total Cell Count [2, 7]: 523
Population Apoptotic (%) [2, 8]: 2%
Population Fragmented Nuclei (%) [2, 8]: 5%
Population Healthy Nuclei (%) [2, 8]: 87%
Population Hoechst High Intensity Objects (%) [2, 8]: 6%
Population Membrane Permeable-Phenotype (%) [2, 8]: 22%
Population Mitochondria Different-Phenotype (%) [2, 8]: 25%
Population Mitotic Cells (%) [2, 8]: 97%
Population Normal (%) [2, 8]: 93%
Population Pyknosed Nuclei (%) [2, 8]: 7%
Population Tubulin-Different-Phenotype (%) [2, 8]: 97%
Total Cell Count [2, 8]: 1034
Population Apoptotic (%) [2, 9]: 9%
Population Fragmented Nuclei (%) [2, 9]: 12%
Population Healthy Nuclei (%) [2, 9]: 75%
Population Hoechst High Intensity Objects (%) [2, 9]: 9%
Population Membrane Permeable-Phenotype (%) [2, 9]: 11%
Population Mitochondria Different-Phenotype (%) [2, 9]: 5%
Population Mitotic Cells (%) [2, 9]: 90%
Population Normal (%) [2, 9]: 90%
Population Pyknosed Nuclei (%) [2, 9]: 11%
Population Tubulin-Different-Phenotype (%) [2, 9]: 13%
Total Cell Count [2, 9]: 622
Population Apoptotic (%) [2, 10]: 4%
Population Fragmented Nuclei (%) [2, 10]: 14%
Population Healthy Nuclei (%) [2, 10]: 79%
Population Hoechst High Intensity Objects (%) [2, 10]: 4%
Population Membrane Permeable-Phenotype (%) [2, 10]: 5%
Population Mitochondria Different-Phenotype (%) [2, 10]: 3%
Population Mitotic Cells (%) [2, 10]: 95%
Population Normal (%) [2, 10]: 95%
Population Pyknosed Nuclei (%) [2, 10]: 5%
Population Tubulin-Different-Phenotype (%) [2, 10]: 15%
Total Cell Count [2, 10]: 1748
